Results taken from ChEMBL document CHEMBL1126800, “Preparation of substituted N-phenyl-4-aryl-2-pyrimidinamines as mediator release inhibitors” (J Med Chem, 1993).

organism: Homo sapiens; test: In vitro inhibition of histamine release from human basophils; type: functional, organism-based; conditions: not given
Method in brief: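 Human basophils separated from leukocytes were incubated with test compound, then challenged with anti-IgE or antigen (Lichtenstein method). Histamine release was measured against controls and blanks. IC50 is the concentration lowering histamine release by 50%.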

| IC50 | Compound |
| --- | --- |
| 0.7 µM | FC(F)(F)c1cccc(Nc2nccc(-c3cccnc3)n2)c1 [listing 1 of 2 here] |
| 3.9 µM | c1cc(Nc2nccc(-c3ccncc3)n2)cc(-n2ccnc2)c1 [listing 1 of 2 here] |
| 2.1 µM | FC(F)(F)c1cccc(Nc2nccc(-c3cccnc3)n2)c1 [listing 2 of 2 here] |
| 0.4 µM | FC(F)(F)c1cccc(Nc2nccc(-c3ccccn3)n2)c1 [listing 1 of 2 here] |
| 1.3 µM | c1ccc(Nc2nccc(-c3cccnc3)n2)cc1 |
| 0.6 µM | c1cc(Nc2nccc(-c3ccncc3)n2)cc(-n2ccnc2)c1 [listing 2 of 2 here] |
| 2.9 µM | FC(F)(F)c1cccc(Nc2nccc(-c3ccccn3)n2)c1 [listing 2 of 2 here] |
| 2.4 µM | Nc1ccc(Nc2nccc(-c3ccncc3)n2)cc1 [listing 1 of 2 here] |

| Compound | IC50 |
| --- | --- |
| c1ccc(-c2ccnc(Nc3cccc(-n4ccnc4)c3)n2)nc1 | 0.2 µM |

same assay, conditions: Homo sapiens

| IC50 | Compound |
| --- | --- |
| 13.9 µM | c1ccc(-c2nccc(-c3ccncc3)n2)cc1 |
| 1.5 µM | Nc1ccc(Nc2nccc(-c3ccccn3)n2)cc1 |
| 0.5 µM | Nc1cccc(Nc2nccc(-c3cccnc3)n2)c1 |
| 2.9 µM | Nc1ccc(Nc2nccc(-c3ccncc3)n2)cc1 [listing 2 of 2 here] |
| 0.2 µM | c1cncc(-c2ccnc(Nc3cccc(-n4ccnc4)c3)n2)c1 |
| 1.5 µM | Clc1cccc(Nc2nccc(-c3cccnc3)n2)c1 |
| 12.4 µM | CCOC(=O)c1ccc(Nc2nccc(-c3cccnc3)n2)cc1 |
| 0.5 µM | NS(=O)(=O)c1cccc(Nc2nccc(-c3ccccn3)n2)c1 |
| 17.7 µM | Cc1cc(-c2ccco2)nc(Nc2ccccc2)n1 |
| 26.8 µM | Cc1cc(-c2ccccn2)nc(Nc2ccccc2)n1 |
| 0.5 µM | CC(=O)N(C)c1ccc(Nc2nccc(-c3ccncc3)n2)cc1 |
| 1.8 µM | Cc1ccsc1-c1ccnc(Nc2ccc(N(C)C)cc2)n1 |
| 2.1 µM | CCc1ccc(Nc2nccc(-c3ccccn3)n2)cc1 |
| 21 µM | Fc1cccc(F)c1Nc1nccc(-c2cccnc2)n1 |
| 32 µM | c1ccc(Nc2nccc(-c3ccco3)n2)cc1 |
| 28.5 µM | Cc1cccc(Nc2nccc(-c3cc(C)oc3C)n2)c1 |
| > 24 µM | Cc1cc(C)cc(Nc2nc(C)cc(-c3ccco3)n2)c1 |
| 15.6 µM | COc1ccc(Nc2nccc(-c3ccsc3)n2)cc1 |
| 8.3 µM | COc1ccc(Nc2nccc(-c3ccccn3)n2)cc1 |
| 2.1 µM | Cc1cccc(Nc2nccc(-c3ccco3)n2)c1 |
| 1.5 µM | Cc1cccc(Nc2nccc(-c3cccnc3)n2)c1 |
| 23.5 µM | Oc1ccccc1Nc1nccc(-c2cccnc2)n1 |
| 1 µM | CCN(CC)CCSc1ccc(Nc2nccc(-c3ccncc3)n2)cc1 |
| 10.6 µM | CCc1cccc(Nc2nccc(-c3ccncc3)n2)c1 |
| 0.3 µM | c1cc(Nc2nccc(-c3cccs3)n2)cc(-n2ccnc2)c1 |

| IC50 | Compound |
| --- | --- |
| 0.3 µM | Nc1cccc(Nc2nccc(-c3ccccn3)n2)c1 |
| 1.9 µM | Fc1ccc(Nc2nccc(-c3ccncc3)n2)cc1 |
| 1.3 µM | CCN(CC)CCCOc1ccc(Nc2nccc(-c3ccncc3)n2)cc1 |
| 5.1 µM | Oc1ccc(Nc2nccc(-c3cccnc3)n2)cc1 |
| 31.7 µM | c1ccc(Nc2nccc(-c3cccs3)n2)cc1 |
| 0.6 µM | CC(C)(C)c1ccc(Nc2nccc(-c3cccnc3)n2)cc1 |
| 4.2 µM | COc1ccc(Nc2nccc(-c3ccncc3)n2)cc1 |
| 5.3 µM | CC(=O)Nc1ccc(Nc2nccc(-c3ccncc3)n2)cc1 |
| 0.2 µM | c1cc(Nc2nccc(-c3ccncc3)n2)cc(OCCn2ccnc2)c1 |
| 0.4 µM | CC1CCN(c2ccc(Nc3nccc(-c4cccs4)n3)cc2)CC1 |
| 3.7 µM | CN(C)c1cccc(Nc2nccc(-c3ccncc3)n2)c1 |
| 2.2 µM | CCOC(=O)C(=O)N(c1ccccc1)c1nccc(-c2ccncc2)n1 |
| > 3 µM | Cc1cn(-c2ccc(Nc3nccc(-c4ccncc4)n3)cc2)cn1 |
| 2.2 µM | Cc1cccc(Nc2nccc(-c3c[nH]c4ccccc34)n2)c1 |
| 2.1 µM | CNc1ccc(Nc2nccc(-c3cccnc3)n2)cc1 |
| 4 µM | CCc1ccc(Nc2nccc(-c3ccnc4ccccc34)n2)cc1 |
| > 3 µM | CCN(CC)CCOc1ccc(Nc2nccc(-c3ccccn3)n2)cc1 |
| 5.8 µM | COc1cccc(Nc2nccc(-c3cc(C)oc3C)n2)c1 |
| 2.2 µM | c1coc(-c2ccnc(Nc3ccc(-n4ccnc4)cc3)n2)c1 |
| 5.1 µM | NS(=O)(=O)c1ccc(Nc2nccc(-c3ccncc3)n2)cc1 |
| 0.2 µM | NS(=O)(=O)c1ccc(Nc2nccc(-c3cccnc3)n2)cc1 |
| 2.8 µM | CN(C)c1ccc(Nc2nccc(-c3cccnc3)n2)cc1 |
| 2.4 µM | CN(C)c1cccc(Nc2nccc(-c3cccs3)n2)c1 |
| 28 µM | CCN(CC)c1ccc(Nc2nccc(-c3ccc(C)o3)n2)cc1 |
| 1 µM | Nc1cccc(Nc2nccc(-c3ccncc3)n2)c1 |

| IC50 | Compound |
| --- | --- |
| 4.6 µM | CC(C)N(CCOc1ccc(Nc2nccc(-c3cccnc3)n2)cc1)C(C)C |
| 1.8 µM | CN(C)c1cccc(Nc2nccc(-c3cccnc3)n2)c1 |
| 0.6 µM | CCN(CC)CCOc1cccc(Nc2nccc(-c3ccncc3)n2)c1 |
| 31.9 µM | Cc1cc(-c2ccccn2)nc(Nc2ccc(N(C)C)cc2)n1 |
| 33.3 µM | COc1ccc(Nc2nccc(-c3cc[n+](C)cc3)n2)cc1 |
| 0.2 µM | CCN(CC)CCOc1ccc(Nc2nccc(-c3cccnc3)n2)cc1 |
| 0.4 µM | c1ccc(-c2ccnc(Nc3cccc(OCCn4ccnc4)c3)n2)nc1 |
| 0.4 µM | COc1cccc(Nc2nccc(-c3ccco3)n2)c1 |
| 3 µM | CCOC(=O)c1cccc(Nc2nccc(-c3ccccn3)n2)c1 |
| 1.4 µM | c1ccc(-c2ccnc(Nc3ccc(-n4ccnc4)cc3)n2)nc1 |
| 0.9 µM | CN(C)c1ccc(Nc2nccc(-c3cccs3)n2)cc1 |
| 36.2 µM | CN(C)c1ccccc1Nc1nccc(-c2ccncc2)n1 |
| 0.3 µM | CC(=O)Nc1cccc(Nc2nccc(-c3ccccn3)n2)c1 |
| 0.3 µM | CC1CCN(C(=O)COc2ccc(Nc3nccc(-c4ccncc4)n3)cc2)CC1 |
| 1.8 µM | CC1CCN(c2ccc(Nc3nccc(-c4ccco4)n3)cc2)CC1 |
| 8.7 µM | CCN(CC)c1ccc(Nc2nccc(-c3ccco3)n2)cc1 |
| > 24 µM | COc1ccc(N(C)c2nccc(-c3ccncc3)n2)cc1 |
| 0.2 µM | c1cc(Nc2nccc(-c3ccco3)n2)cc(OCCn2ccnc2)c1 |
| 0.7 µM | Fc1cccc(Nc2nccc(-c3ccncc3)n2)c1 |
| 1.9 µM | CC1CCN(c2ccc(Nc3nccc(-c4ccccn4)n3)cc2)CC1 |
| 10.5 µM | CCOC(=O)c1cccc(Nc2nccc(-c3cccnc3)n2)c1 |
| 0.8 µM | CC(=O)c1ccc(Nc2nccc(-c3cccnc3)n2)cc1 |
| 9.8 µM | COc1ccccc1Nc1nccc(-c2cccnc2)n1 |
| 0.2 µM | NS(=O)(=O)c1cccc(Nc2nccc(-c3cccnc3)n2)c1 |
| 1.8 µM | COc1cccc(Nc2nccc(-c3ccsc3)n2)c1 |

| IC50 | Compound |
| --- | --- |
| 2.7 µM | CC(=O)Nc1cccc(Nc2nccc(-c3ccncc3)n2)c1 |
| 5 µM | CC1CCN(c2cccc(Nc3nccc(-c4ccco4)n3)c2)CC1 |
| 0.8 µM | c1cc(Nc2nccc(-c3ccco3)n2)cc(-n2ccnc2)c1 |
| 0.6 µM | CC1CCN(c2ccc(Nc3nccc(-c4ccncc4)n3)cc2)CC1 |
| > 24 µM | Cc1cc(C)cc(Nc2ncc(C)c(-c3cccnc3)n2)c1 |
| 2.9 µM | CCN(CC)CCOc1cccc(Nc2nccc(-c3cccnc3)n2)c1 |
| 3.6 µM | CC(=O)Nc1cccc(Nc2nccc(-c3cccnc3)n2)c1 |
| 2 µM | Cc1cc(-c2ccnc(Nc3ccccc3)n2)c(C)o1 |
| > 24 µM | Cc1cc(C)cc(Nc2nc(C)cc(-c3ccccn3)n2)c1 |
| 8.8 µM | Cc1cccc(Nc2nccc(-c3ccncc3)n2)c1 |
| 0.6 µM | CN(C)CCCOc1ccc(Nc2nccc(-c3cccnc3)n2)cc1 |
| 1.4 µM | CCN(CC)CCOc1cccc(Nc2nccc(-c3ccco3)n2)c1 |
| 0.8 µM | Cc1cc(C)cc(Nc2nccc(-c3cccnc3)n2)c1 |
| 7.7 µM | CCc1ccc(Nc2nccc(-c3ccncc3)n2)cc1 |
| 1.8 µM | CC(=O)N(C)c1ccc(Nc2nccc(-c3ccccn3)n2)cc1 |
| 8.5 µM | Cc1cccc(Nc2nccc(-c3ccc[nH]3)n2)c1 |
| 0.1 µM | Cc1cc(C)cc(Nc2nccc(-c3ccccn3)n2)c1 |
| 4.1 µM | Cc1cc(C)cc(Nc2nccc(-c3cc(C)oc3C)n2)c1 |
| > 24 µM | CCN(CC)c1ccc(Nc2nccc(-c3cc(C)oc3C)n2)cc1 |
| 0.4 µM | CN(C)c1cccc(Nc2nccc(-c3ccccn3)n2)c1 |
| 7.6 µM | c1cc(-c2ccnc(Nc3ccc(-n4ccnc4)cc3)n2)ccn1 |
| 2.3 µM | COc1cccc(Nc2nccc(-c3ccc(C)s3)n2)c1 |
| 4.6 µM | NS(=O)(=O)c1ccc(Nc2nccc(-c3ccccn3)n2)cc1 |
| 0.7 µM | CN(C)CCOc1ccc(Nc2nccc(-c3cccnc3)n2)cc1 |
| 1.2 µM | CC1CCN(c2cccc(Nc3nccc(-c4cccnc4)n3)c2)CC1 |

| IC50 | Compound |
| --- | --- |
| 0.4 µM | COc1cccc(Nc2nccc(-c3ccncc3)n2)c1 |
| 19.2 µM | CCc1ccc(Nc2nccc(-c3cc(C)oc3C)n2)cc1 |
| 3 µM | c1ccc(Nc2nccc(-c3c[nH]c4ccccc34)n2)cc1 |
| 0.2 µM | COc1cccc(Nc2nccc(-c3ccccn3)n2)c1 |
| 5.7 µM | Cc1ccc(-c2ccnc(Nc3cccc(N(C)C)c3)n2)s1 |
| 0.9 µM | COc1cccc(Nc2nccc(-c3cccs3)n2)c1 |
| 2 µM | Cc1cccc(Nc2nccc(-c3ccc(C)o3)n2)c1 |
| 3.6 µM | CC(=O)Nc1ccc(Nc2nccc(-c3cccnc3)n2)cc1 |
| 1.9 µM | CN(C)c1ccc(Nc2nccc(-c3ccco3)n2)cc1 |
| 3.8 µM | Cc1cccc(Nc2nccc(-c3ccsc3)n2)c1 |
| 1.4 µM | CNc1ccc(Nc2nccc(-c3ccccn3)n2)cc1 |
| > 24 µM | Cc1cc(-c2ccncc2)nc(Nc2ccc(N(C)C)cc2)n1 |
| 4.3 µM | Cc1cc(C)cc(Nc2nccc(-c3cccs3)n2)c1 |
| 9.7 µM | CCc1cccc(Nc2nccc(-c3ccco3)n2)c1 |
| 1.3 µM | c1cncc(-c2ccnc(Nc3ccc(-n4ccnc4)cc3)n2)c1 |
| > 24 µM | COc1ccc(N(C)c2nccc(-c3cccnc3)n2)cc1 |
| 3.9 µM | COc1ccc(Nc2nccc(-c3cccs3)n2)cc1 |
| 3.9 µM | Cc1ccccc1Nc1nccc(-c2ccncc2)n1 |
| > 24 µM | CN(c1ccccc1)c1nccc(-c2ccncc2)n1 |
| 3.3 µM | Oc1ccc(Nc2nccc(-c3ccncc3)n2)cc1 |
| 0.5 µM | NS(=O)(=O)c1cccc(Nc2nccc(-c3ccncc3)n2)c1 |
